The list is not random: actives were taken first. Their share in the collection is about 3.2%.
Biofilm kill mix: clotrimazole potentiators killing C. albicans biofilm, primary screen, 4-compound mixtures | inhibition, % at 7.6 µM | C. albicans biofilm persisters + clotrimazole, fluorescence viability; primary screen in compound mixtures of four per well | AID 1242, 2008 | 0.02% of 120,000 active;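 active = inhibition above 30.3% in the primary screen of four-compound pools, then above 30% when the compound was retested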;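 note: compounds exposed to preformed 24 h biofilms for 48 h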
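Assay system: C. albicans biofilms / Medium: RPMI/MOPS medium, pH 7.0 / Schedule: biofilm formation 24 h, compound exposure 48 h, 37 °C / Measured by: Alamar Blue fluorescence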
Bim-Mcl-1: inhibitors of Bim peptide binding to Mcl-1, primary screen, biochemical, bead-based flow cytometry, multiplex; Bim peptide-Mcl-1 binding; 0.1% of 190,000 active; AID 1009, 2008; inhibition, % at 10 µM; in the data active = inhibition above about 40%
Target sequence (Q07820 whole entry, looked up): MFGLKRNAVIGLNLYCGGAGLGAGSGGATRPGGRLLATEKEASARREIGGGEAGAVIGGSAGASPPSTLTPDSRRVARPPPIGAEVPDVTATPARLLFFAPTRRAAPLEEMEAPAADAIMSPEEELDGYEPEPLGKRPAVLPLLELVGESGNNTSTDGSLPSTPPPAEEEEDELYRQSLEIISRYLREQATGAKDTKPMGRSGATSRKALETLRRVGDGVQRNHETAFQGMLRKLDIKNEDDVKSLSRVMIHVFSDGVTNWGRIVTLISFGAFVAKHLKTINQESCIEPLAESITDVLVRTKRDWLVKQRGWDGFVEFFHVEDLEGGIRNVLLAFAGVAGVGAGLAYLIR
Mcl1 Bid PPI: Mcl-1/Bid binding inhibitors, primary screen, biochemical, TR-FRET, 1536-well; Induced myeloid leukemia cell differentiation protein Mcl-1 (Homo sapiens), Q07820; TR-FRET Mcl-1/Bid-Dy647 peptide binding; inhibition, % at 21.7 µM; 0.97% of 220,000 active;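 active = compounds that cut the binding signal by more than half at the single screening dose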;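 note: His-tagged Mcl-1 with europium anti-His antibody binding Bid BH3 peptide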
Mcl1 Noxa PPI: Mcl-1/Noxa binding inhibitors, primary screen, biochemical, TR-FRET, 1536-well; Induced myeloid leukemia cell differentiation protein Mcl-1 (Homo sapiens), Q07820; TR-FRET Mcl-1/Noxa peptide binding, 2 h; inhibition, % at 21.7 µM; 1.5% of 220,000 active; AID 1022, 2008;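 active = compounds that cut the protein-peptide binding signal by more than 50% relative to plate controls in a single-dose test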;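 note: His-tagged Mcl-1 with rhodamine Noxa BH3 peptide and terbium anti-His antibody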
Hck Nef HTS: inhibitors of Nef-activated human Hck kinase, primary screen, biochemical, Z-Lyte FRET, 384-well, Hck-YEEI | inhibition, % at 20 µM | Tyrosine-protein kinase HCK (Homo sapiens), P08631 | AID 463187, 2010 | 0.68% of 220,000 active | Recombinant Hck-YEEI plus Nef, Z-Lyte FRET kinase assay;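 active = Hck-Nef kinase inhibition above about 50%, limit read from the data; inactive = inhibition below that limit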
14-3-3 Bad inh: inhibitors of 14-3-3 zeta/Bad binding, primary screen, biochemical, TR-FRET, bovine 14-3-3 zeta | AID 781, 2007 | TR-FRET 14-3-3zeta/Dy647-pBad peptide displacement, 1 h | inhibition, % at 21.7 µM | 0.71% of 220,000 active | 14-3-3 protein zeta/delta (Bos taurus), P63103;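 active = inhibition above about 70%, limit read from the data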
Target sequence (P63103 whole entry, looked up): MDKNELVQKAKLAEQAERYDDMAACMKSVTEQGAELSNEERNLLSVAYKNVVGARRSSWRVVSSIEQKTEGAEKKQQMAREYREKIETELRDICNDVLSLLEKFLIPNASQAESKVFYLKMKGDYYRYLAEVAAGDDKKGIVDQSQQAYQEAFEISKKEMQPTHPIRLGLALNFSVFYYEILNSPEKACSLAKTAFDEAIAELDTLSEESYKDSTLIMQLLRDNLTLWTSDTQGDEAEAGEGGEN
Of the large screens only hits and unclear results are named; the others gave an inactive call; [ ] = dose if it differs, or a comment.

O=C(Nc1ccc(S(=O)(=O)Nc2nccs2)cc1)c1ccc(=O)[nH]c1	Mcl1 Noxa PPI 62
O=C(O)c1c(F)c(F)cc2ccccc12	none (no result: Biofilm kill mix)
Cc1ccc(NC(=O)CC2S/C(=N/N=C/c3c[nH]c4ccccc34)NC2=O)cc1 (stereo not drawn)	Mcl1 Bid PPI 57.5
COC1=C/C(=C/c2c(N)n3nc(-c4ccc(C)cc4)sc3nc2=O)C=CC1=O	Mcl1 Noxa PPI 84.0, 14-3-3 Bad inh 72.2
COc1cccc(/C(C#N)=C/c2c(-c3ccc(Cl)cc3)nc3c(C)cccn23)c1	14-3-3 Bad inh 71.0 (no result: Biofilm kill mix)
COC(CNC(=O)c1ccc2nc(-c3cccs3)c(-c3cccs3)nc2c1)OC	Mcl1 Bid PPI 93.5
O=C(O)CCCC(=O)Nc1ccc(Oc2ncnc3cc(Cl)ccc23)nc1	none (no result: Bim-Mcl-1)
CCc1ccccc1NC(=S)N(CCN1CCOCC1)C1CCN(C(C)=O)CC1	none
CC(=O)Nc1cccc(NC(=O)C(=O)c2cn(CC(=O)N3CCCCC3)c3ccccc23)c1	none
O=C(COC(=O)c1ccccc1NC(=O)C1CC1)c1ccc2c(c1)OCCO2	14-3-3 Bad inh 71.5
O=[N+]([O-])c1ccccc1N/N=C/c1cccc(O)c1O	Mcl1 Noxa PPI 54.1 (no result: Bim-Mcl-1)
O=C(Cn1nnc(-c2ccccc2NC(=O)c2cccs2)n1)Nc1ccccc1	Mcl1 Bid PPI 87.0 (no result: Biofilm kill mix)
Cc1ccc(SCCC(=O)Nc2ccc(Br)c(C)c2)cc1	none
O=C(Nc1cccc(Cl)c1)c1ccc(F)c(S(=O)(=O)N2CCN(c3ccccn3)CC2)c1	none
COC(=O)c1ccc(CSc2ncnc3sc(C)c(C)c23)o1	Mcl1 Bid PPI 59 (no result: Biofilm kill mix)
O=C(O)c1cc([N+](=O)[O-])ccc1C(=O)Nc1ccccc1	none (no result: Biofilm kill mix)
CC(OC(=O)c1ccc2c(c1)C(=O)N(Cc1ccncc1)C2=O)C(=O)Nc1cccc(Cl)c1Cl (stereo not drawn)	Mcl1 Bid PPI 64.2
Cc1cccn2c(=O)c3cc(C(=O)NC4CCCC4)c(=N)n(C4CCCC4)c3nc12	Hck Nef HTS 65.6 (no result: Biofilm kill mix)
Cc1cc(N)n(-c2ccc3ccccc3c2)n1	Mcl1 Bid PPI 96.4 (no result: Biofilm kill mix)
Cc1ccc(N=Nc2ccc(O)c(/C=N\NC(=O)c3ccc(N)cc3)c2)cc1C	Mcl1 Noxa PPI 86.3, 14-3-3 Bad inh 85.0[fluorescence artefact?] (no result: Biofilm kill mix)
CS(=O)(=O)NCc1ccc(C(=O)NCCOc2ccccc2)cc1	Mcl1 Bid PPI 90.8 (no result: Biofilm kill mix)
O=C(O)c1ccc(Oc2cccc([N+](=O)[O-])c2)cc1C(=O)O	14-3-3 Bad inh 74.2 (no result: Biofilm kill mix)
COc1cc2c(C)nc(C)c(C#N)c2cc1OC	14-3-3 Bad inh 77.8 (no result: Biofilm kill mix)
COC1=CC(=O)CC(C)C12Oc1c(Cl)c(OC)cc(OC)c1C2=O (stereo not drawn)	14-3-3 Bad inh 77.2
O=C(Nc1cccc2nsnc12)C1CC(=O)N(c2ccccc2)C1 (stereo not drawn)	none (no result: Biofilm kill mix)
CCc1ccc(N2C(=O)CC(N3CCN(Cc4ccc5c(c4)OCO5)CC3)C2=O)cc1 (stereo not drawn)	none
CNc1ccc(Br)cc(C(=O)/C=C/c2ccc(OC)cc2OC)c1=O	Mcl1 Noxa PPI 76
Cc1nc(NC(=O)c2ccccc2)sc1-c1csc(Nc2ccc(Cl)cc2Cl)n1	14-3-3 Bad inh 76[fluorescence artefact?] (no result: Biofilm kill mix)
COc1ccc(OC)c(Nc2nc(-c3sc(NC(=O)c4ccccc4)nc3C)cs2)c1	none (no result: Biofilm kill mix)
Cc1cc(C)c(Cn2cnc3ccccc32)c(C)c1	none
COc1ccc2c(N)c(C(=O)NN)[nH]c2c1	Mcl1 Noxa PPI 63.6 (no result: Bim-Mcl-1)
O=C(Cn1nc(-c2ccccc2)ccc1=O)Nc1ccc(-n2cnnn2)cc1	none (no result: Bim-Mcl-1)
COc1ccc(C(=O)c2sc3nc(-c4ccccc4)ccc3c2N)cc1OC	Mcl1 Bid PPI 59, Mcl1 Noxa PPI 95, 14-3-3 Bad inh 84[fluorescence artefact?] (no result: Biofilm kill mix)
CCOc1ccccc1Nc1nc(-c2sc(NC(=O)c3ccc([N+](=O)[O-])cc3)nc2C)cs1	Mcl1 Bid PPI 96, Mcl1 Noxa PPI 86 (no result: Biofilm kill mix)
O=C(COC(=O)c1ccccc1Nc1cccc(C(F)(F)F)c1)NCc1ccco1	none (no result: Biofilm kill mix)
CCOc1ccc(S(=O)(=O)NCCC(=O)OC(C)C(=O)N2CCc3ccccc32)cc1 (stereo not drawn)	none (no result: Biofilm kill mix)
CCOC(=O)c1c(C)[nH]c(C(=O)COC(=O)c2ccc(O)cc2O)c1C	none (no result: Bim-Mcl-1)
CN(C)c1ccc(NS(=O)(=O)c2ccc(Cl)cc2)cc1	Mcl1 Noxa PPI 60.8
NNC(=O)CC12CC3CC(C1)CC(n1ncnn1)(C3)C2	none
Cn1c(=O)c2[nH]c(-c3ccccc3O)nc2n(C)c1=O	Mcl1 Noxa PPI 59 (no result: Biofilm kill mix)
Cc1onc(-c2ccccc2)c1C(=O)NCC(O)c1ccccc1 (stereo not drawn)	none (no result: Bim-Mcl-1)
CCN1C(=O)/C(=C/c2cccs2)SC1=Nc1ccc(OC)cc1	Mcl1 Bid PPI 97.2 (no result: Biofilm kill mix)
CCOc1ccccc1C(=O)N(Cc1ccccc1)Cc1cc2cc3c(cc2[nH]c1=O)OCCO3	none (no result: Biofilm kill mix, Bim-Mcl-1, Mcl1 Bid PPI, Mcl1 Noxa PPI, 14-3-3 Bad inh)
O=C1COc2ccccc2N1Cc1ccccc1Cl	none (no result: Biofilm kill mix)
O=C(Cc1ccccc1)Nc1ccc(N2CCCCC2)cc1	Mcl1 Noxa PPI 60.7
COc1ccc2nc(N3C(=O)/C(=C/c4ccc(Cl)cc4)NC3=S)sc2c1	Mcl1 Bid PPI 88.5, Mcl1 Noxa PPI 87.3, 14-3-3 Bad inh 72.3[fluorescence artefact?]
CCc1ccc(CNC(=O)c2cc3c(C)nc4ccccc4c3o2)cc1	none (no result: Biofilm kill mix)
N#C/C(=C/c1ccc(N2CCCCCC2)o1)c1cccc(F)c1	none (no result: Biofilm kill mix)
O=c1[nH]c(-c2ccc(Cl)cc2)nc(=S)[nH]1	none (no result: Bim-Mcl-1)
COCCn1nnnc1C(c1ccc2ncccc2c1)N1CCN(c2ccccc2F)CC1 (stereo not drawn)	14-3-3 Bad inh 76 (no result: Biofilm kill mix)
Cc1ccc(C(=O)/C=C\NCc2ccccc2)cc1	none
CCN1CCc2c(sc(NC(=S)NC(=O)c3ccccc3)c2C#N)C1	14-3-3 Bad inh 79 (no result: Biofilm kill mix)
O=C(CCO)c1ccc(O)cc1	Mcl1 Noxa PPI 77.9, 14-3-3 Bad inh 74.5
O=C(COC(=O)c1ccc(NS(=O)(=O)c2cccs2)cc1)Nc1nc2c(F)c(F)c(F)cc2s1	Mcl1 Noxa PPI 70.9
Cc1ccc(CNC(=O)c2ccc(N(C)C)cc2)cc1	none
COC(=O)N/N=C/c1cn(Cc2ccccc2F)c2ccccc12	none (no result: Bim-Mcl-1)
CSc1nc(-c2ccco2)nn1S(=O)(=O)c1ccccc1	14-3-3 Bad inh 81.5 (no result: Biofilm kill mix)
CC(C)(C)C1=CC(=Nc2ccccc2N)C=C(C(C)(C)C)C1=O	none
CCN(CC(=O)Nc1cc(C)c(Cl)cc1OC)CC(=O)NC1CCS(=O)(=O)C1 (stereo not drawn)	none
COc1ccc(-c2ccc(/C=C3/C(=N)N4C=CSC4=NC3=O)o2)c([N+](=O)[O-])c1	Mcl1 Bid PPI 75.4, Mcl1 Noxa PPI 82.7, 14-3-3 Bad inh 72.7[fluorescence artefact?]
